Six compounds from ChEMBL document CHEMBL2021878, “Discovery of Potent Dual PPARα Agonists/CB1 Ligands” (ACS Med Chem Lett, 2011) can be followed below.

The target of assay [1] is Cannabinoid receptor 1 (Mus musculus) (UniProt P47746). The assay can be described thus: Antagonist activity at CB1 receptor in ICR mouse vas deferens assessed as inhibition of ACEA-stimulated electrically-induced muscle contraction at 10^-6 M. The format is functional, tissue-based. Summed up: (§1)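 Mouse vas deferens under electrical stimulation. Tissues were preincubated with compound at 10^-6 or 2 × 10^-6 M, then increasing concentrations of the CB1 agonist ACEA were added. Mean ± SEM, n = 6–8.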
Cannabinoid receptor 1 (Mus musculus), sequence (P47746 whole entry): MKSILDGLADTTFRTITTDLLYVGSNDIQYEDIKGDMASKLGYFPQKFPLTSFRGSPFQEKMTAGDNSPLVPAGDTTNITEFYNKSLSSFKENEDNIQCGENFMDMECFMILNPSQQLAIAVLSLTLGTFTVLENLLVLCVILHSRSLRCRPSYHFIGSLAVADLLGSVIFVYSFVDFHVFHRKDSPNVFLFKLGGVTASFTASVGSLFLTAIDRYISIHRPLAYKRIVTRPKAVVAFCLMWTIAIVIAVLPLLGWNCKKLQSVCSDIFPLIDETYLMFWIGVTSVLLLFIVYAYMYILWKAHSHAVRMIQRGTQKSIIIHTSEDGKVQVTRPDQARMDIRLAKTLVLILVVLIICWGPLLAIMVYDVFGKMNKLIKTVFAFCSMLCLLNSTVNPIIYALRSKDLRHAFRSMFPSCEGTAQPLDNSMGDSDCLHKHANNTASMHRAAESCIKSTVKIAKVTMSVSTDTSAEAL

For the next assay, the target named is Cannabinoid receptor 1 (Homo sapiens, UniProt P21554). The assay can be described thus: Displacement of [3H]-CP55940 from CB1 receptor after 90 mins by liquid scintillation counting. In general terms: Loss of bound radioactivity is the signal in a displacement assay; it reports binding, not function.
Cannabinoid receptor 1, sequence (P21554 whole entry): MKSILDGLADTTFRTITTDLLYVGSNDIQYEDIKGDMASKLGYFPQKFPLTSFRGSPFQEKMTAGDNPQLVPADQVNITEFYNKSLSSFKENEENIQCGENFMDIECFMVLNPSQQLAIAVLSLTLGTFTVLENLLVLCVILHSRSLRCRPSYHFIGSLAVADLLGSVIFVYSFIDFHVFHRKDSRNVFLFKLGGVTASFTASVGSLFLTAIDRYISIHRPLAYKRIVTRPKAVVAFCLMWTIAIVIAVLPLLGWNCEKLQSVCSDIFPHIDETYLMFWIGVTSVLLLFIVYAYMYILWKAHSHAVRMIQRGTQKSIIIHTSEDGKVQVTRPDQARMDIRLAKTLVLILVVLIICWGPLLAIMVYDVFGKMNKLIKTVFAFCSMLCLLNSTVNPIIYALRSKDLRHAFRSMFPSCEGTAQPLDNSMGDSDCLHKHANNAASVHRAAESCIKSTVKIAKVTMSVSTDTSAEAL
The target of assay [2] is Cannabinoid receptor 1 (Mus musculus) (UniProt P47746). The assay can be described thus: Agonist activity at CB1 receptor in ICR mouse vas deferens assessed as effect on amplitude of nonstimulated muscle contraction at 10^-7 to 1.8 x 10^-5 M relative to control. The format is functional, tissue-based. The gist of the method: (§2)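 Mouse vas deferens, electrically stimulated nerve-smooth muscle preparation. Compounds tested at 10^-7 to 1.8 × 10^-5 M for effects on the nonstimulated basal recording and on the amplitude of electrically evoked contractions. Read-out was % inhibition of evoked contraction compared with vehicle.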

Assay [3] addresses T1, Peroxisome proliferator-activated receptor alpha (Homo sapiens, UniProt Q07869).
T1 sequence (Q07869 whole entry): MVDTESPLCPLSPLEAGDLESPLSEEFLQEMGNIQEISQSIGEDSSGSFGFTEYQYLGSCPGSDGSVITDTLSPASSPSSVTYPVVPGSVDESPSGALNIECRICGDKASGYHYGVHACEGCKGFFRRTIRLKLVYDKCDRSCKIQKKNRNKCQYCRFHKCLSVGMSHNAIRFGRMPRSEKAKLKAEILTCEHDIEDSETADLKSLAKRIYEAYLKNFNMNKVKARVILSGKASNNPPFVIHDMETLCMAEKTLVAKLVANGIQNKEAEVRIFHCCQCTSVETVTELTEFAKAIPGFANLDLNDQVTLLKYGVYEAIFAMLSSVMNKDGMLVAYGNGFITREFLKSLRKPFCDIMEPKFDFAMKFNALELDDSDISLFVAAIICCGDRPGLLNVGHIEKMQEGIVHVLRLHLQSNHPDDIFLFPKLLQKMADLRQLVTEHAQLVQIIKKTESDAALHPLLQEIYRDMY
The assay can be described thus: Agonist activity at human PPARalpha expressed in MCF7 cells co-transfected CPTI DR1-type RE after 16 hrs by luciferase reporter gene assay. It is filed as functional, cell-based. Summed up: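 Luciferase reporter assay in extracts of MCF-7 cells transiently transfected with a reporter carrying four copies of the human CPTI DR1-type response element, plus PPARα, RXRα and NCoR expression vectors. Cells treated 16 h with compounds at 10 μM, DMSO as solvent control. Mean of at least three experiments with SD; two-tailed paired Student's t-test against solvent.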

The target of assay [4] is Cannabinoid receptor 1 (Mus musculus) (UniProt P47746). The assay can be described thus: Agonist activity at CB1 receptor in ICR mouse vas deferens assessed as inhibition of amplitude of electrically-stimulated muscle contraction at 10^-7 to 1.8 x 10^-5 M relative to control. The format is functional, tissue-based. Summed up:
as §2

For assay [5] the target is unchanged. The assay can be described thus: Antagonist activity at CB1 receptor in ICR mouse vas deferens assessed as inhibition of ACEA-stimulated electrically-induced muscle contraction at 2 x 10^-6 M. The format is functional, tissue-based. The gist of the method:
as §1

For assay [6], the target named is T1, Peroxisome proliferator-activated receptor alpha. The assay can be described thus: Agonist activity at human PPARalpha expressed in MCF7 cells co-transfected CPTI DR1-type RE after 6 hrs by luciferase reporter gene assay. The format is functional, cell-based. The gist of the method: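 Luciferase reporter assay in extracts of MCF-7 cells transiently transfected with a human CPTI DR1-type response element reporter (four copies), plus PPARα, RXRα and NCoR vectors. Cells exposed 6 h to compounds at 10 μM, DMSO as solvent control. Basal and ligand-induced activity recorded.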
On the technique in general: In a reporter assay the amount or activity of a reporter protein is the signal.

The test system of the next assay is Rattus norvegicus. The assay can be described thus: Inhibition of food intake in Wistar rat at 0.03 to 3 mg/kg, ip after 30 to 240 mins. It is filed as functional, organism-based.
Assay [7] deals with Cannabinoid receptor 2 (Mus musculus) (UniProt P47936). The assay can be described thus: Antagonist activity at CB2 receptor in ICR mouse vas deferens assessed as inhibition of JWH-015-stimulated electrically-induced muscle contraction. The format is functional, tissue-based.
Cannabinoid receptor 2 (Mus musculus), sequence (P47936 whole entry): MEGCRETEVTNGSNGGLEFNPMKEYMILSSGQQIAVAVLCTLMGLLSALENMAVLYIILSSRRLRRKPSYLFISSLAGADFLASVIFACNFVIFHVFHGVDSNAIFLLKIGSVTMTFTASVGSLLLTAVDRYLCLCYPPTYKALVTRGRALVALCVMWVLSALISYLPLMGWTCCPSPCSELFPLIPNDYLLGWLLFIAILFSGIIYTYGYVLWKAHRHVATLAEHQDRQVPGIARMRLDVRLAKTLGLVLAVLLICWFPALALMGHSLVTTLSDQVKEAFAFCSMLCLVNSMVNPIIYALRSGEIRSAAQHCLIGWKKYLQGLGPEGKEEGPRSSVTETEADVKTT
Assay [8] has as its target Cannabinoid receptor 2 (Homo sapiens) (UniProt P34972). The assay can be described thus: Displacement of [3H]-CP55940 from CB2 receptor after 90 mins by liquid scintillation counting.

Active and inactive are the calls of the source. The calls are words filed in the database; no cut-off is given here.

Cannabinoid receptor 2 (Homo sapiens), sequence (P34972 whole entry): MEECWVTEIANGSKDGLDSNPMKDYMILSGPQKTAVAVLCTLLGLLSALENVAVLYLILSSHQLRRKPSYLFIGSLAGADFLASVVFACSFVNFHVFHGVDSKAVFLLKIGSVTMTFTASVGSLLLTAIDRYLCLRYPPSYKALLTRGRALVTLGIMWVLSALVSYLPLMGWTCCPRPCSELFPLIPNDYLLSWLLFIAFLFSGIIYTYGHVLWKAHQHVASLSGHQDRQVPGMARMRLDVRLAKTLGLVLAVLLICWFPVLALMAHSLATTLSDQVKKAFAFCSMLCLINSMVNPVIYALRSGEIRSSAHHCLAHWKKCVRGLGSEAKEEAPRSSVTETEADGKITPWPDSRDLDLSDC

The inhibition is the share of the control response that was lost under treatment. In the case of `Cc1c(C(=O)NN2CCCCC2)nn(-c2ccc(Cl)cc2Cl)c1-c1ccc(I)cc1`, in [1], the inhibition result is “Active”.

What is called Ki is the equilibrium dissociation constant of an inhibitor or competing ligand from its target. A word on the EC50: it is the concentration at which the effect is half-maximal. Turning to `CCOC(=O)C(C)(C)Oc1cccc(NC(=O)c2nn(-c3ccc(Cl)cc3Cl)c(-c3ccc(Cl)cc3)c2C)c1`, at Cannabinoid receptor 1, the inhibition constant Ki amounted to 65 nM. For the same compound, the outcome in assay [2] and in assay [7] was inactive. Also, the outcome in [1] and in [5] was Active. Further, the EC50 is 743 nM in assay [3] and 856 nM in assay [6]. For the same compound, the inhibition in assay [4] was less than 10%. Moreover, the inhibition result in the assay with Rattus norvegicus is “inactive”.

In the case of `Cc1c(C(=O)Nc2cccc(O)c2)nn(-c2ccc(Cl)cc2Cl)c1-c1ccc(Cl)cc1`, on Cannabinoid receptor 1, the affinity, expressed as Ki, was 52 nM. The figures for the EC50 in assay [3] and in assay [6] were 989 nM and 887 nM, respectively.

In turn, `CCOC(=O)C(C)(C)Oc1ccc(NC(=O)c2nn(-c3ccc(Cl)cc3Cl)c(-c3ccc(Cl)cc3)c2C)cc1` showed a Ki on Cannabinoid receptor 1 of 109 nM. Also, in [8], the outcome was inactive. This compound came in with an EC50 in assay [6] of 1480 nM.

For the compound `Cc1c(C(=O)Nc2ccc(O)cc2)nn(-c2ccc(Cl)cc2Cl)c1-c1ccc(Cl)cc1`, the Ki on Cannabinoid receptor 1 came out at 4.6 nM. The result in assay [2] was inactive. Besides, the result in [1], in assay [5] and in assay [7] was Active. Also, the inhibition in assay [4] was less than 10%. This compound registered an EC50 in assay [6] of 971 nM. Also, the inhibition entry in the assay on Rattus norvegicus is “inactive”.

Turning to `CCCCCCCC/C=C\CCCCCCCC(=O)NCCO` [OLEOYLETHANOLAMIDE], the values for the EC50 in assay [3] and in [6] were 152 nM and 185 nM, respectively.
